# Hits are enriched below; roughly 3.1% of the tested compounds scored in any of these assays.
# NS3 helicase inh = inhibitors of Hepatitis C virus NS3 helicase. inhibition, % at 10.9 µM. NS3 helicase DNA unwinding, Cy5 molecular beacon fluorescence. 0.56% of 290,000 active;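 active means inhibition above the mean of all tested compounds plus 3 SD, set per campaign, cut at about 35% in these data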
#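 System: Hepatitis C virus NS3 helicase domain fragment enzyme | Reagent: Annealed dual-labelled DNA beacon duplex, ATP-started | Compound dosing: 10.9 µM single point, 0.8% DMSO | Incubation: 1 h reaction at 25 °C, ATP-initiated | Technique: Cy5 fluorescence | Evaluation: Percent inhibition from t60/t0 fluorescence ratio | Benchmarks: Low DMSO, high thioflavine S at 110 µM | Replication: Singlicate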
# HCV core dimer = blocks dimerization of HCV core protein; TR-FRET GST/Flag-core106 dimerization, 1536-well; inhibition, % at 5 µM; 0.33% of 300,000 active; AID 1899;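 active means inhibition above the mean of all tested compounds plus 3 SD, set per screening campaign, cut at about 45% in these data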
#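 Assay system: tagged HCV core106 pair (GST and Flag); medium: KF-containing HEPES buffer, pH 7.45, DTT, CHAPS, BSA; also added: Eu donor and XL665 acceptor anti-tag antibodies; dosing: 5 µM single dose; timing: compound-protein-antibody incubation 4 h at 22.5 °C; signal: TR-FRET 671 and 617 nm emission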
# VIM-2 inhibitor = blocks Pseudomonas aeruginosa VIM-2 metallo-beta-lactamase; AID 1527; 0.89% of 290,000 active; purified VIM-2, nitrocefin hydrolysis, epi-absorbance fluorescence; inhibition, % at 5.6 µM;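 active means inhibition above the mean of all tested compounds plus 3 SD, cutoff set per screening run, cut at about 7.5% in these data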;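 further: red hydrolysis product quenches plate fluorescence so inhibitors raise well fluorescence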
# UBC9 SUMO inh = SUMOylation inhibition | HTRF SUMOylation assay, SAE1/SAE2 + UBC9, in vitro | inhibition, % at 35 µM | 0.36% of 290,000 active; in the data active means inhibition above about 50%, passing the limit was not always enough; inconclusive means no clear call, values can overlap the other calls
# Target sequence (P63279 whole entry, looked up): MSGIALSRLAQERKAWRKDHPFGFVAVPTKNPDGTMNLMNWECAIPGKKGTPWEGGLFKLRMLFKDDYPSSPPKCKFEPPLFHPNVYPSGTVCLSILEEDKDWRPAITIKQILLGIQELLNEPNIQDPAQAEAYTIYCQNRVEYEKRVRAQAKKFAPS
# PHOSPHO1 inh = blocks human PHOSPHO1 phosphatase activity | Q8TCT1 | recombinant PHOSPHO1, absorbance phosphatase assay | inhibition, % at 13.3 µM | 1.1% of 290,000 active; in the data active means inhibition above about 60%
# Target sequence (Q8TCT1 whole entry, looked up): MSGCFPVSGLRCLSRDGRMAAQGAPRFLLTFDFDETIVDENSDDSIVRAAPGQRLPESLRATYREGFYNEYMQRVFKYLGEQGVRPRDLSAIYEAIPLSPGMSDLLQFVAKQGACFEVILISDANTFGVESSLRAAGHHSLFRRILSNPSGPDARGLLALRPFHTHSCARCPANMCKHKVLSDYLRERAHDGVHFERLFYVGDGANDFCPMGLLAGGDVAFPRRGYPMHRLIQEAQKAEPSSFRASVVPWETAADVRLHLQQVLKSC
# IMP-1 inh-1 = blocks Pseudomonas aeruginosa IMP-1 metallo-beta-lactamase; purified IMP-1, nitrocefin hydrolysis, epi-absorbance fluorescence; inhibition, % at 5.6 µM; 0.45% of 290,000 active; AID 1556;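 active means inhibition above the mean plus 3 SD of all compounds in the same screening run, cut at about 4.5% in these data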
#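 System: purified IMP-1 / Input: IMP-1 dispensed at 0.2 nM / Medium: 50 mM HEPES pH 7.1, 50 µM ZnSO4, 0.05% Brij 35 / Timing: 15 min enzyme–compound preincubation, then 25 min nitrocefin reaction, 25 °C / Technique: plate fluorescence quenching by hydrolysis product, ex 480/em 530 nm / Repeats: singlicate testing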
# IMP-1 inh-2 = selectivity counter-screen for VIM-2 inhibitors: IMP-1 metallo-beta-lactamase inhibitors; shares compounds with VIM-2 inhibitor; purified IMP-1, nitrocefin hydrolysis, epi-absorbance fluorescence; inhibition, % at 5.6 µM; 1,300 tested, under 10 active; AID 1856
# VIM-2 FRET inh = VIM-2 FRET inhibition, artifact counter-screen; shares compounds with VIM-2 inhibitor; AID 1857; purified VIM-2, CCF2 FRET substrate hydrolysis; 23% of 1,300 active; inhibition, % at 5.6 µM;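 active means inhibition above the mean of all tested compounds plus 3 SD, cut at about 19% in these data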
# TEM-1 counter = blocks E. coli TEM-1 beta-lactamase in VIM-2 selectivity screen. shares compounds with VIM-2 inhibitor. Purified TEM-1, nitrocefin hydrolysis, epi-absorbance fluorescence. inhibition, % at 5.6 µM. 3% of 1,300 active;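 active means inhibition above that campaign's mean inhibition plus 3 SD, cut at about 0.46% in these data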
# Target sequence (P62593 whole entry, looked up): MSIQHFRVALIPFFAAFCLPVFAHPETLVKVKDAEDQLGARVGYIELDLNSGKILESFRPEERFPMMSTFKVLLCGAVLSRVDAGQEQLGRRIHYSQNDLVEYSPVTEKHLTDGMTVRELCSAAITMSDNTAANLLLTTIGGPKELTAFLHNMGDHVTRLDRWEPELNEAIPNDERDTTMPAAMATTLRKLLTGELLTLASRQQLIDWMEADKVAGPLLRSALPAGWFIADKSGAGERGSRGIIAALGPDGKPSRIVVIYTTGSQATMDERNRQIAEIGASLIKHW
# VIM-2 confirm 2 = confirmation of P. aeruginosa VIM-2 metallo-beta-lactamase inhibitors; inhibition, % at 5.6 µM; purified VIM-2, nitrocefin hydrolysis, epi-absorbance; AID 2187; 96% of 1,300 active; shares compounds with VIM-2 inhibitor;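 active means inhibition of the VIM-2 beta-lactamase enzyme above about 11% from the earlier first-round screen, limit read from the data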
# NS3 helicase cf = HCV NS3 helicase inhibition, confirmation assay; shares compounds with NS3 helicase inh; NS3 helicase DNA unwinding, Cy5 molecular beacon fluorescence; inhibition, % at 10.9 µM; 31% of 1,600 active; AID 1943;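 active means inhibition above the mean of all tested compounds plus 3 SD, cutoff set per campaign, cut at about 36% in these data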
# FID counter trip = counter-screen for HCV NS3 helicase inhibitors: DNA intercalator displacement; shares compounds with NS3 helicase inh; DNA fluorescent intercalator displacement, fluorescence; inhibition, % at 7.9 µM; 4% of 1,600 active; AID 1945; in the data active means inhibition above about 37%;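 further: higher means more displacement of ethidium bromide from the DNA hairpin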
# FID counter DR = displaces fluorescent intercalator from DNA, HCV helicase counter-screen | shares compounds with NS3 helicase inh | fluorescent intercalator displacement from DNA, fluorescence | IC50, µM | 120 tested, under 10 active | AID 2172
# A number is an active result; i = inactive; ? = inconclusive; nt = not tested or not shown. Unless noted, how the calls were made is not given here.
SMILES,NS3 helicase inh,HCV core dimer,VIM-2 inhibitor,UBC9 SUMO inh,PHOSPHO1 inh,IMP-1 inh-1,NS3 helicase cf,FID counter trip,others
CCCCN1C(=O)/C(=C/c2ccc(N3CCCCCC3)cc2)C(=O)NC1=S,38.7,i,i,i,i,i,i,i,
O=C1NC(=O)C(=Cc2ccc(-c3ccc(S(=O)(=O)N4CCOCC4)cc3)o2)C(=O)N1,41.9,i,i,i,i,5.4,i,i,
CCN1C(=O)/C(=C\c2ccc([N+](=O)[O-])s2)C(=O)NC1=S,i,nt,i,i,i,i,nt,nt,
COc1ccc(N2C(=O)/C(=C/c3ccc(C)o3)C(=O)NC2=S)cc1,i,nt,i,i,i,i,nt,nt,
COc1ccc(OC)c(N2Cc3ccccc3C2=N)c1,i,i,i,i,i,i,nt,nt,
CC(C)c1ccc(-n2c(O)c(C=NC(CCS(C)=O)C(=O)O)c(=O)[nH]c2=S)cc1 (configuration not stated),40.0,i,i,i,i,i,i,i,
O=c1cccc2n1CC1CC2CN(c2ncnc3c2cnn3-c2ccc(Cl)cc2)C1 (configuration not stated),nt,i,nt,i,i,nt,nt,nt,
CCCCCCC(=O)c1c(O)n(-c2ccccc2OC)c(=O)[nH]c1=O,i,i,i,i,i,i,nt,nt,
O=C1NC(=O)N(Cc2ccccc2)C(=O)/C1=C\C=C\c1ccco1,41.9,i,i,i,i,i,i,i,
O=P(CCl)(Nc1ccccc1)C(Cl)(Cl)Cl (configuration not stated),i,i,i,i,i,i,nt,nt,
CCC(C)N1C(=O)/C(=C\c2ccc(N3CCCCCC3)cc2)C(=O)NC1=S (configuration not stated),i,i,i,i,i,i,nt,nt,
O=C1NC(=S)N(C2CC2)C(=O)/C1=C/c1ccc2c(c1)CCN2CCCCl,i,i,i,i,i,i,nt,nt,
CC1Oc2cc3c(-c4c(O)cc(O)c5c(O)c6c(cc45)OC(C)C(C)C6=O)c(O)cc(O)c3c(O)c2C(=O)C1C (configuration not stated),50.3,i,i,?,i,i,96.2,64.0,
CCOc1ccccc1CN1CCCC(C(=O)c2cc(F)ccc2F)C1 (configuration not stated),i,i,i,i,i,i,nt,nt,
NC(=O)c1ccc(N=Cc2c(O)n(Cc3ccco3)c(=O)[nH]c2=O)cc1,i,i,i,i,i,i,nt,nt,
Cc1cccc(N2C(=O)NC(=O)/C(=C\C=C\c3ccco3)C2=O)c1,i,i,i,i,i,i,nt,nt,
COC(=O)CC(NC(=S)N1CC2C[C@@H](C1)Cn1c2cccc1=O)C(=O)OC (some centres not stated),i,i,i,i,nt,i,nt,nt,
COc1ccc(OC)c(N2C(=O)/C(=C/c3ccco3)C(=O)NC2=S)c1,43.9,83.2,i,94.5,i,i,103.6,62.2,
O=C1NC(=O)C(CCc2ccccn2)(Cc2ccc3c(c2)OCO3)C(=O)N1CCc1ccccc1 (configuration not stated),i,i,i,i,i,i,nt,nt,
O=C(O)CC1OCC=C2CN3CCC45C6=CC(=O)C(=O)C([N+](=O)[O-])=C6NC4C1C2CC35 (configuration not stated),i,i,i,100.5,i,i,i,i,
O=C1NC(=O)N(c2ccccc2)C(=O)/C1=C/C=C/c1ccco1,44.9,i,i,i,i,i,i,i,
COc1cc2[nH]c(C(=O)N3CCC4(CC3)OCCO4)cc2c(OC)c1OC,i,i,i,i,i,i,nt,nt,
O=c1c2ccccc2nc(-c2ccccc2)n1-c1ccccc1,i,i,i,i,i,i,nt,nt,
CCOc1ccc(N2C(=O)/C(=C/c3ccc(C)o3)C(=O)NC2=S)cc1,48.6,i,i,i,i,i,69.6,i,
C[C@H](NC(=O)N1C[C@H]2C[C@@H](C1)c1cccc(=O)n1C2)C(=O)Nc1ccc(F)c(F)c1,i,i,i,i,i,i,nt,nt,
SMILES,NS3 helicase inh,HCV core dimer,VIM-2 inhibitor,UBC9 SUMO inh,PHOSPHO1 inh,IMP-1 inh-1,NS3 helicase cf,FID counter trip,others
CN1C(=O)/C(=C/C=C/c2ccco2)C(=O)NC1=S,i,i,i,i,i,i,nt,nt,
O=C(N/N=C/c1c(O)n(-c2ccccc2)c(=S)[nH]c1=O)c1ccccc1,i,i,i,i,i,i,nt,nt,
CCN(CC)c1ccc(N=Cc2c(O)n(Cc3ccco3)c(=O)[nH]c2=O)cc1,37.3,i,i,i,i,i,i,i,
CN(C)CC1CSCCC1(O)c1ccccc1 (configuration not stated),i,i,i,i,i,i,nt,nt,
C=CCN1C(=O)NC(=O)/C(=C/c2c(CCN(C)C(=O)c3ccccc3)cc3c(c2OC)OCO3)C1=O,54.3,i,i,i,i,i,i,i,
Cc1ccc(N2C(=O)NC(=O)/C(=C\C=C\c3ccco3)C2=O)cc1C,38.1,i,i,i,i,i,62.4,i,FID counter DR=i
Cc1c(OC(=O)N(C)C)ccc2c1O/C(=C\c1ccco1)C2=O,59.2,nt,i,i,i,i,i,i,
O=c1c2ccccc2[se]n1-c1ccccc1,i,i,27.3,i,89.2,i,nt,nt,IMP-1 inh-2=i;VIM-2 FRET inh=i;TEM-1 counter=i;VIM-2 confirm 2=41.6
O=C1C2CCN(CC2)C12CC2c1ccc(C(F)(F)F)cc1 (configuration not stated),38.6,i,i,i,i,i,i,i,
Cc1ccc(N2C(=O)NC(=O)/C(=C\C=C\c3ccco3)C2=O)cc1,41.9,i,i,i,i,i,38.5,i,
Cc1ccc(/C=C2\C(=O)NC(=S)N(c3cccc(F)c3)C2=O)o1,37.4,i,i,i,i,i,64.9,i,
CC(C)(C)N1C(=O)NC(=O)/C(=C\c2ccc3c(c2)CCN3CCCCl)C1=O,97.3,i,i,i,i,i,i,i,

# Compound activity from PubChem.
